Laboratory results as given in ChEMBL document CHEMBL1156003, “A strategy of employing aminoheterocycles as amide mimics to identify novel, potent and bioavailable soluble epoxide hydrolase inhibitors” (Bioorg Med Chem Lett, 2009).

Key:
[1] = target: T1, Bifunctional epoxide hydrolase 2 (Homo sapiens, UniProt P34913); test: Inhibition of human sEH
T1 sequence (P34913 whole entry): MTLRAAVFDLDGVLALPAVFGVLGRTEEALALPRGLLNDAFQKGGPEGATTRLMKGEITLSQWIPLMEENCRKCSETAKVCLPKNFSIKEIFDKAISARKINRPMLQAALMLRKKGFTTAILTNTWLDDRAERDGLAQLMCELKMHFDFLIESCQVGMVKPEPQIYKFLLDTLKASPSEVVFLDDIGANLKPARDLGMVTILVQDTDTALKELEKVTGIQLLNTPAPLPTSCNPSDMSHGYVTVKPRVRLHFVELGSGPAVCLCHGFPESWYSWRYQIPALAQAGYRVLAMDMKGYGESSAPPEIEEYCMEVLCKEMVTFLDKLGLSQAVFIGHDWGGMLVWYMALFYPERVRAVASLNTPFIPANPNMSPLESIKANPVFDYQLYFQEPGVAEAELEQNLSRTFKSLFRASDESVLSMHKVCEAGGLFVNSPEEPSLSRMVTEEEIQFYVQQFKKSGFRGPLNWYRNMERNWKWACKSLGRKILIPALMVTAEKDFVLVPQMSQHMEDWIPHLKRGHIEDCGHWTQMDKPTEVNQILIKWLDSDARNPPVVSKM
Method in brief: (§1)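 Human and rat sEH enzyme inhibition; values from one or two experiments, each in triplicate, within 20% deviation on repeat.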

[2] = target: T2, Bifunctional epoxide hydrolase 2 (Rattus norvegicus, UniProt P80299); test: Inhibition of rat sEH; method in brief: as §1
T2 sequence (P80299 whole entry): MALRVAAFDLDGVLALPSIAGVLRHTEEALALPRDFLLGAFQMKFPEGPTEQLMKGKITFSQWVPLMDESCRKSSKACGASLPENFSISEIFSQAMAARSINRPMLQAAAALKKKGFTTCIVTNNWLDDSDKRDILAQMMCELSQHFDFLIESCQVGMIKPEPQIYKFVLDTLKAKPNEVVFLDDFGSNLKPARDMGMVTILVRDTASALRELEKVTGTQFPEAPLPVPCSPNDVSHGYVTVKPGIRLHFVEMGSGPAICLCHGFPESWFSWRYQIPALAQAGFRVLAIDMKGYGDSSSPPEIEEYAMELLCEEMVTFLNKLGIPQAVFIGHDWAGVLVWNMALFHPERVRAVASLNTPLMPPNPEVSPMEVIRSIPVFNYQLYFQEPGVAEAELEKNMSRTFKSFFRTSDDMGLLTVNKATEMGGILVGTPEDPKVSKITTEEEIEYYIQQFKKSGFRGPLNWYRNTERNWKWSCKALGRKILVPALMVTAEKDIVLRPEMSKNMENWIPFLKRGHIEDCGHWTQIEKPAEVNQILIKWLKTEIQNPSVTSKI

[3] = Oral bioavailability in rat at 2 mg/kg; format: ADME, organism-based; conditions: in vivo
Method in brief: (§2)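 Rat PK: dosed at 1 mg/mL in ethanol/PEG/water (20:40:40); IV 1 mg/kg (n = 2), PO 2 mg/kg (n = 3). Blood levels measured by LC/MS/MS after acetonitrile protein precipitation.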

[4] = Clearance in rat at 1 mg/kg, iv and 2 mg/kg, po; format: ADME, organism-based; conditions: in vivo; method in brief: as §2
[5] = Volume of distribution at steady state in rat at 1 mg/kg, iv and 2 mg/kg, po; format: ADME, organism-based; conditions: in vivo, read-out: Vdss; method in brief: as §2
[6] = Half life at steady state in rat at 1 mg/kg, iv and 2 mg/kg, po; format: ADME, organism-based; conditions: in vivo; method in brief: as §2
[7] = target: T1, Bifunctional epoxide hydrolase 2; test: Inhibition of human sEH assessed as DHET production in presence of 10% human serum
Plasma [8] = test: Fraction unbound in rat plasma at 0.2 to 25 uM; format: ADME, cell-free; conditions: in the assay text read “0.5 to 25 uM” for “0.2 to 25 uM”
Method in brief: (§3)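 Free fraction measured with radiolabeled compound in human and rat plasma, compound at 0.5–25 μM.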

Plasma [9] = test: Fraction unbound in human plasma at 0.2 to 25 uM; format: ADME, cell-free; conditions: in the assay text read “0.5 to 25 uM” for “0.2 to 25 uM”; method in brief: as §3

SMILES	IC50 [1] [nM]	IC50 [2] [nM]	other results
FC(F)(F)c1ccc(Nc2noc3c(C(F)(F)F)cccc23)cc1	4	127	bioavailability [3]: 98%; clearance [4]: 30 mL/min/kg; Vd [5]: 7 L/kg; half-life [6]: 5.9 h; IC50 [7]: 1200 nM; Fu (Plasma [8]): 0.9%; Fu (Plasma [9]): 0.7%
FC(F)(F)c1nnc(Nc2ccccc2)o1	2000	–	–
FC(F)(F)c1ccc(Nc2noc3c(-c4ccccc4C(F)(F)F)cccc23)cc1	4	79	–
FC(F)(F)c1ccc(Nc2noc3cc(-c4cccc(C(F)(F)F)c4)ccc23)cc1	470	570	–
c1ccc(CNc2nc3ccccc3o2)cc1	> 10000	–	–
FC(F)(F)c1ccc(Nc2noc3c(C(F)(F)F)cccc23)nc1	> 10000	> 10000	–
c1ccc(Cc2nnc(Nc3ccccc3)o2)cc1	> 10000	–	–
FC(F)(F)c1ccc(CNc2cc(-c3ccccc3)on2)cc1	4700	–	–
FC(F)(F)c1ccc(CNc2noc3ccccc23)cc1	1200	–	–
c1ccc(CNc2nnc(-c3ccccc3)o2)cc1	> 10000	–	–
FC(F)(F)c1ccc(Nc2noc3cc(-c4ccncc4)ccc23)cc1	58	19	–
Cc1cccnc1-c1ccc2c(Nc3ccc(C(F)(F)F)cc3)noc2c1	70	290	–
FC(F)(F)c1ccc(Nc2nsc3ccccc23)cc1	2500	–	–
FC(F)(F)c1ccc(Nc2noc3c(C(F)(F)F)cccc23)cn1	74	3400	–
FC(F)(F)c1ccc(Nc2cc(-c3ccccc3)on2)cc1	> 10000	–	–
c1ccc(CNc2ccc(-c3ccccc3)cn2)cc1	> 10000	–	–
c1ccc(CNc2cnc(-c3ccccc3)cn2)cc1	> 10000	–	–
FC(F)(F)c1ccc(Nc2noc3cc(-c4cccc5cnccc45)ccc23)cc1	19	30	–
FC(F)(F)Oc1ccc(Nc2noc3ccccc23)cc1	60	170	–
c1ccc(-c2cccc(Nc3noc4ccccc34)c2)cc1	960	–	–
FC(F)(F)c1ccc(Nc2noc3ccc(C(F)(F)F)cc23)cc1	40	1500	–
FC(F)(F)Oc1cccc(Nc2noc3ccccc23)c1	160	160	–
c1ccc(CNc2cnc3ccccc3n2)cc1	> 10000	–	–

SMILES	IC50 [1] [nM]	IC50 [2] [nM]	other results
FC(F)(F)c1ccc(Nc2noc3ccccc23)cc1	25	76	–
FC(F)(F)c1ccc(Nc2noc3ccncc23)cc1	340	–	–
c1ccc2cc(Nc3noc4ccccc34)ccc2c1	1200	–	–
FC(F)(F)c1ccc(Nc2noc3ncccc23)cc1	27	–	–
FC(F)(F)c1ccc(Nc2noc3cccnc23)cc1	1100	–	–
FC(F)(F)c1ccc(Nc2noc3cc(C(F)(F)F)ccc23)cc1	18	–	–
c1ccc(CNc2nnc(Cc3ccccc3)o2)cc1	> 10000	–	–
FC(F)(F)Oc1ccccc1Nc1noc2ccccc12	5200	–	–
c1ccc(-c2ccc(Nc3noc4ccccc34)cc2)cc1	170	740	–
FC(F)(F)c1ccc(Nc2noc3cc(-c4ccccc4C(F)(F)F)ccc23)cc1	8	70	–
FC(F)(F)c1cccc(CNc2cc(-c3ccccc3)ncn2)c1	> 10000	–	–
c1ccc(CNc2nc3ccccc3s2)cc1	> 10000	–	–
FC(F)(F)c1ccccc1Nc1noc2ccccc12	960	–	–
FC(F)(F)c1ccc(Nc2n[nH]c3ccccc23)cc1	> 10000	–	–
Fc1ccccc1-c1ccc2c(Nc3ccc(C(F)(F)F)cc3)noc2c1	91	55	–
FC(F)(F)c1ccc(Nc2noc3cnccc23)cc1	31	–	–
c1ccc(CNc2cc(-c3ccccc3)ccn2)cc1	> 10000	–	–
FC(F)(F)c1ccc(Nc2noc3c(-c4ccc5[nH]ccc5c4)cccc23)cc1	8	41	–
FC(F)(F)c1ccc(Nc2noc3cc(-c4ccc5[nH]ccc5c4)ccc23)cc1	70	77	–
FC(F)(F)c1ccc(Nc2noc3cc(-c4cccnc4)ccc23)cc1	23	20	–
FC(F)(F)c1ccc(Nc2noc3c(-c4cccc(C(F)(F)F)c4)cccc23)cc1	10	130	–
c1ccc2c(Nc3noc4ccccc34)cccc2c1	840	4600	–
FC(F)(F)c1ccc(Nc2noc3c(C(F)(F)F)nccc23)cc1	19	300	–
